The test system of one assay is Huh-7. As to the kind of experiment: Cytotoxic concentration against HCV RNA replication in a subgenomic replicon Huh7 cell line. As to conditions: Homo sapiens. The format is functional. (Replicon systems follow genome replication, usually without infectious particles.)
The subject of a further assay is Hepatitis C virus. As to the kind of experiment: Effective concentration against HCV RNA replication in a subgenomic replicon Huh7 cell line. The format is functional, Hepacivirus hominis. As to conditions: Huh-7. The essentials:
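HCV replicon Clone A cells in log-phase growth exposed to various compound concentrations for 3 days. HCV RNA extracted and quantified by real-time PCR. EC90 is the concentration reducing HCV RNA by 90%.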

Here are results for 15 compounds from ChEMBL document CHEMBL1140444, “Synthesis and structure-activity relationships of novel anti-hepatitis C agents: N3,5'-cyclo-4-(beta-D-ribofuranosyl)-vic-triazolo[4,5-b]pyridin-5-one derivatives” (2005).

The term CC50 denotes the concentration at which the toxic effect on the cells reaches its halfway point. A high value points to better tolerance by the cells. In general, EC90 refers to the point of the concentration-response curve where the effect stands at 90%. Higher therefore signals weaker potency. Compound `CCNc1cc(=O)n2c3c1nnn3C[C@H]1O[C@@H]2[C@H](O)C1O` (single isomer, unassigned) displayed a cytotoxic concentration (CC50) in the assay with Huh-7 of more than 100 µM. The compound also came in with a concentration for an effect of 90% (EC90) in the assay with Hepatitis C virus of more than 100 µM.

Regarding `Cc1cc(=O)n2c3c1nnn3C[C@H]1O[C@@H]2[C@H](O)C1O` (single isomer, unassigned), in the assay on Huh-7, the midpoint of cytotoxicity, the CC50, lay at 22.6 µM. The 90% effect level in the assay with Hepatitis C virus (EC90) was put at 15.4 µM.

For `COCCNc1cc(=O)n2c3c1nnn3C[C@H]1O[C@@H]2[C@H](O)C1O` (single isomer, unassigned), in the assay on Huh-7, the half-maximal cytotoxic concentration (CC50) is 97.3 µM. The compound also gave an EC90 in the assay with Hepatitis C virus of 86.1 µM.

In turn, `CN(C)c1cc(=O)n2c3c1nnn3C[C@H]1O[C@@H]2[C@H](O)C1O` (single isomer, unassigned) displayed a cytotoxic concentration (CC50) with Huh-7 of more than 100 µM. Also, the concentration for an effect of 90% (EC90) in the assay on Hepatitis C virus was more than 100 µM.

In the assay with Huh-7, `CNc1cc(=O)n2c3c1nnn3C[C@H]1O[C@@H]2[C@H](O)C1O` (single isomer, unassigned) registered a CC50 of 4.6 µM. In the assay with Hepatitis C virus, this compound displayed a concentration for an effect of 90% (EC90) of 7.4 µM.

In the assay with Huh-7, `O=c1c(Cl)cc2nnn3c2n1[C@@H]1O[C@H](C3)C(O)[C@H]1O` (single isomer, unassigned) showed a CC50 of 0.06 µM. In the assay with Hepatitis C virus, the EC90 came out at 2.1 µM.

`O=c1ccc2nnn3c2n1[C@@H]1O[C@H](C3)C(O)[C@H]1O` (single isomer, unassigned): in the assay on Huh-7, the CC50 came out at 30.6 µM. The same compound had a 90% effect concentration (EC90) in the assay on Hepatitis C virus of 79.8 µM.

`OC1[C@@H](O)[C@H]2O[C@@H]1Cn1nnc3ccc(=S)n2c31` (single isomer, unassigned): the CC50 in the assay on Huh-7 turned out to be 11.9 µM. The EC90 with Hepatitis C virus came out at 10 µM.

In the assay with Huh-7, `CCCNc1cc(=O)n2c3c1nnn3C[C@H]1O[C@@H]2[C@H](O)C1O` (single isomer, unassigned) showed a CC50 of more than 100 µM. The compound also showed an EC90 with Hepatitis C virus of more than 100 µM.

`CCCCNc1cc(=O)n2c3c1nnn3C[C@H]1O[C@@H]2[C@H](O)C1O` (single isomer, unassigned): the CC50 in the assay on Huh-7 is more than 100 µM. In addition, in the assay on Hepatitis C virus, the 90% effect concentration (EC90) is more than 100 µM.

`O=c1cc(NCCO)c2nnn3c2n1[C@@H]1O[C@H](C3)C(O)[C@H]1O` (single isomer, unassigned) registered a CC50 with Huh-7 of more than 100 µM. The same compound returned a 90% effect concentration (EC90) in the assay with Hepatitis C virus of more than 100 µM.

As to `O=c1c(Br)cc2nnn3c2n1[C@@H]1O[C@H](C3)C(O)[C@H]1O` (single isomer, unassigned), in the assay on Huh-7, the CC50 is 1.5 µM. The compound further had a 90% effect concentration (EC90) in the assay on Hepatitis C virus of 1.9 µM.

Compound `Nc1cc(=O)n2c3c1nnn3C[C@H]1O[C@@H]2[C@H](O)C1O` (single isomer, unassigned) came in with a 50% cytotoxic concentration (CC50) with Huh-7 of 74.2 µM. The concentration for an effect of 90% (EC90) in the assay with Hepatitis C virus amounted to 29.7 µM.

In turn, `O=c1cc(NC2CC2)c2nnn3c2n1[C@@H]1O[C@H](C3)C(O)[C@H]1O` (single isomer, unassigned) displayed a CC50 in the assay on Huh-7 of more than 100 µM. Moreover, the EC90 in the assay with Hepatitis C virus was more than 100 µM.

`O=c1cc(NCCCO)c2nnn3c2n1[C@@H]1O[C@H](C3)C(O)[C@H]1O` (single isomer, unassigned): in the assay with Huh-7, the 50% cytotoxic concentration (CC50) is more than 100 µM. Besides, the concentration for an effect of 90% (EC90) with Hepatitis C virus is more than 100 µM.
